NF-kB expr up: activators of NF-kB expression in neurons, primary screen, cell-based, HTS | human neuronal cells, NF-kB reporter expression; active compounds read high | fold change at 12.5 µM | 1.6% of 190,000 active | AID 1239, 2008; in the data active = fold change above about 3.3
APP 5'UTR act: activators of APP 5'UTR luciferase reporter, primary screen, SH-SY5Y cells. AID 1276, 2008. 1% of 190,000 active. activation, % at 2 µM. SH-SY5Y APP 5'UTR luciferase reporter, luminescence; zero percent = DMSO vehicle wells;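 active = activation above a set limit, based on mean plus 3 SD of controls, cut at about 140% in these data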
STAT1 blocker: STAT1 signaling inhibitors, primary screen, cell-based, HTS, luciferase reporter | NIH 3T3 STAT1-luciferase reporter, IFN-gamma, luminescence | inhibition, % at 5.5 µM | AID 920, 2007 | 0.35% of 200,000 active;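 active = inhibition above a set limit, the mean inhibition across all tested compounds plus 3 SD, cut at about 34% in these data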
STAT1 activator: STAT1 signaling activators, primary screen, cell-based, HTS, luciferase reporter | 2.6% of 200,000 active | NIH 3T3 STAT1-luciferase reporter, IFN-gamma, luminescence; 100% = IFN-gamma alone, no compound | activation (% of control), % at 5.5 µM | AID 932, 2007;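 active = activation above the screen-wide mean activation plus 3 SD, cut at about 130% in these data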
STAT3 act: IL-6 driven STAT3 reporter potentiators, primary screen, U3A cells, luciferase, luminescence, MLSCN library. AID 871, 2007. activation (% of control), % at 5.6 µM. 0.91% of 190,000 active. IL-6 STAT3-luciferase reporter; 100% = signal with IL-6 EC80 alone;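 active = activation above the screen-wide mean of compound activation plus 3 SD, cut at about 130% in these data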
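Material: STAT1-lacking human U3A cells, STAT3 luciferase reporter | Benchmarks: IL-6-only wells as 100% reference | Probe or stimulus: IL-6 (33 ng/mL) | Timing: Compound 1 h, then IL-6 6 h at 37 °C | Detection: Luminescence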
STAT3 inh-1: IL-6 driven STAT3 reporter inhibitors, primary screen, U3A cells, luciferase, luminescence, MLSCN library | 0.89% of 190,000 active | IL-6 STAT3-luciferase reporter; host cell line lacks STAT1 | inhibition, % at 5.5 µM;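 active = inhibition above the mean inhibition across all screened compounds plus 3 SD, cut at about 44% in these data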
STAT3 inh-2: STAT3 reporter inhibitors, retest of hits, confirmation, U3A cells, luciferase, luminescence. shares compounds with STAT3 inh-1. IL-6 STAT3 luciferase reporter; cell line lacks STAT1. inhibition, % at 5.7 µM. 45% of 1,200 active. AID 1265, 2008;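 active = inhibition above the hit cutoff computed for the primary STAT3 screen, cut at about 44% in these data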
NFkB inh STAT3ct: NF-kB reporter inhibitors in human cells, confirmation, counter-screen for STAT3 inhibitor project, cell-based, HEK293T, luciferase, TNF-alpha stimulus | shares compounds with STAT3 inh-1 | TNF-alpha induced | inhibition, % at 5.7 µM | 36% of 1,200 active | AID 1308, 2008;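 active = inhibition above the mean of solvent-only control wells plus 3 SD, cutoff set per campaign, cut at about 13% in these data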
STAT1 inh STAT3c: STAT1 reporter inhibitors, IFN-gamma induced, confirmation, counter-screen for STAT3 inhibitor project, cell-based, NIH 3T3, luciferase luminescence; shares compounds with STAT3 inh-1; NIH 3T3 STAT1-luciferase reporter; inhibition, % at 5.7 µM; 27% of 1,200 active; AID 1317, 2008;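 active = inhibition above the mean plus 3 SD of solvent-only control wells, limit set per screening run, cut at about 16% in these data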
Numbers stand for hits; 0 = inactive; - = not tested or not shown. An excerpt weighted towards active compounds, which were near 4.9% of everything screened.

SMILES	NF-kB expr up	APP 5'UTR act	STAT1 blocker	STAT1 activator	STAT3 act	STAT3 inh-1	STAT3 inh-2	NFkB inh STAT3ct	STAT1 inh STAT3c
c1ccc(C(Cc2nc(-c3cccnc3)no2)c2ccccc2)cc1	0	0	0	0	0	0	-	-	-
CS(=O)(=O)N1CCCC(c2nc(-c3ccc(S(=O)(=O)NCc4ccccc4)cc3)no2)C1 (stereo not drawn)	0	0	0	0	0	66	72	26	22
CN(C)c1ccc(-c2n(C)c3ccccc3[n+]2C)cc1	0	-	0	0	0	74	65	0	24
Cc1ccccc1NC(=O)c1cnc2ccccn2c1=O	0	0	0	0	0	72	0	0	0
Cc1ccc(S(=O)(=O)N2CCN(CC(=O)N/N=C/C=C/c3ccccc3)CC2)cc1	0	0	0	0	0	0	-	-	-
O=C(CN1CCOCC1)N/N=C/c1cc2ccccc2nc1Cl	0	0	0	0	0	0	-	-	-
CC(C)(C)c1ccc(-c2noc(CCC(=O)N3CCOCC3)n2)cc1	0	0	0	0	0	51	0	0	0
Cc1ccc(CSc2nc3ncccc3[nH]2)cc1	0	0	0	0	0	48	0	0	0
Cc1ccc2nc(-c3ccc(NC(=O)CCS(=O)(=O)c4ccccc4)cc3)sc2c1	3.6	0	0	0	0	72	48	22	0
COc1ccc(/C=C/C(=O)c2ccc(O)cc2)cc1	0	0	0	0	-	-	-	-	-
O=C(Nc1ccc(CN2CCOCC2)cc1)c1cc2ccccn2n1	0	0	0	0	0	76	0	0	0
CC(C)CC(=O)NC(=S)Nc1ccc(S(=O)(=O)Nc2nccs2)cc1	0	0	0	0	0	0	-	-	-
COc1ccc(O)c(C(=O)CC(=O)c2ccccc2)c1	3.4	0	0	132	0	70	0	0	0
CCOC(=O)c1ccc(NC(=O)c2ccc(CN3CCOCC3)cc2)cc1	0	0	0	0	0	68	69	0	0
COc1ccc(NC(=O)CN2CCC(Cc3ccccc3)CC2)cc1S(=O)(=O)N1CCOCC1	0	0	0	0	0	0	-	-	-
O=C(c1ccccc1-c1ncc[nH]1)N1CCc2c([nH]c3ccccc23)C1c1ccccn1 (stereo not drawn)	0	0	0	0	0	0	-	-	-
COc1ccc(C2CC(c3ccccc3)=NN2C(=O)CN2CCN(Cc3ccccc3)CC2)cc1 (stereo not drawn)	0	0	0	0	0	0	-	-	-
Cc1ccc(C(=O)n2c(=S)nc3ccccn32)cc1	0	184	0	150	0	50	0	0	0
CN(C)c1ccc(/C=c2\sc3n(c2=O)CCCN=3)cc1	5.7	142	0	150	0	64	0	0	0
O=C(Nc1ccc2c(c1)OCCO2)Nc1ccc2c(c1)OCO2	6.6	174	0	0	0	54	0	0	0
CCCn1c(NC(=O)c2ccc(F)cc2)nc2ccccc21	0	0	0	0	0	0	-	-	-
N/C(=N\OC(=O)Cc1ccc(-c2ccccc2)cc1)c1ccccn1	0	0	0	0	0	0	-	-	-
COc1cc2c(cc1OC)C(c1ccc(-c3ccc(Cl)cc3Cl)o1)=NCC2	0	0	0	0	0	63	53	16	0
COc1ccccc1Nc1nnc(SCC2CCCCO2)s1 (stereo not drawn)	5.2	176	0	0	0	64	0	0	0
CCN(C(=O)C(C)Cl)c1ccccc1 (stereo not drawn)	0	0	0	0	0	0	-	-	-
SMILES	NF-kB expr up	APP 5'UTR act	STAT1 blocker	STAT1 activator	STAT3 act	STAT3 inh-1	STAT3 inh-2	NFkB inh STAT3ct	STAT1 inh STAT3c
Fc1ccccc1-c1ccc(/C=N/Nc2nc3ccccc3[nH]2)o1	0	0	0	0	0	0	-	-	-
O=NN(CCc1ccncc1)c1ccc(OCc2ccccc2)cc1	0	0	0	0	0	63	57	19	0
N#Cc1cc2c(nc1SC1CC(=O)N(c3ccccc3)C1=O)CCC2 (stereo not drawn)	0	0	0	0	0	64	0	41	0
O=C(CNC(=O)C12CC3CC(CC(C3)C1)C2)N/N=C\c1ccccn1	0	0	0	0	0	0	-	-	-
O=C(NCCc1ccccc1)c1ccc2nccnc2c1	0	0	0	0	0	54	0	0	0
COCCNC(=S)NNc1cccc(C(=O)O)c1	0	0	0	0	0	0	-	-	-
O=C(Nc1ccc(Oc2ccccc2)cc1)C1CCN(c2c3c(nc4ncnn24)CCC3)CC1	0	0	0	0	0	52	47	0	0
COc1cc(C)ccc1S(=O)(=O)n1nc(C)cc1C	-	0	0	0	0	0	-	-	-
Cc1csc2cc(-c3cccc([N+](=O)[O-])c3)c(-c3cccc([N+](=O)[O-])c3)c[n+]12	0	0	0	0	0	0	-	-	-
COc1ccc(/C=C\c2nc(=O)c3ccccc3o2)cc1	7.3	0	0	0	0	62	0	0	0
Cc1cccc(-c2nc3cc(NC(=O)C4CCCO4)ccc3o2)c1 (stereo not drawn)	4.7	138	0	130	0	72	46	0	0
COc1ccc(-c2cn(-c3ccc(OC)cc3)c3[n+]2-c2ccccc2CC3)cc1	0	0	0	0	0	73	79	0	23
O=C(Nc1ccc(NC(=O)C2CCCCC2)cn1)c1ccco1	4.62	0	0	140.3	0	62.1	0	0	0
N=c1c2c(n(Cc3ccc(Cl)cc3)c3c1CCC3)CCC2	0	0	0	0	0	54	44	0	24
O=C/C(=C\Nc1ccc(S(=O)(=O)CCO)cc1)c1nc2cc(Cl)ccc2o1	0	0	0	0	0	0	-	-	-
O=C(COc1ccccc1Cl)c1ccc[nH]1	0	0	0	0	0	0	-	-	-
COc1ccc(NS(=O)(=O)c2cccc(NC(=O)c3ccc(Cl)nc3)c2)cc1	0	0	0	0	0	86	84	38	24
CCCCNC(=O)CN1C(=O)NC(CCc2ccccc2)C1=O (stereo not drawn)	0	0	0	0	0	0	-	-	-
Cc1ccc2nc(-c3ccncc3)c(NC3CCCCC3)n2c1	0	0	0	0	0	0	-	-	-
CC1=C(C(=O)Nc2ccc(C)cc2C)C(c2ccc(C)o2)NC(=O)N1 (stereo not drawn)	0	0	0	0	0	0	-	-	-
Cc1ccc(NC(=O)Cn2nnc(C(=O)NCc3ccco3)c2N)cc1	0	0	0	0	0	0	-	-	-

Compound activity from PubChem.
